From ChEMBL document CHEMBL1938254, “Semisynthetic neoboutomellerone derivatives as ubiquitin-proteasome pathway inhibitors” (Bioorg Med Chem, 2012)
Calls of active or inactive are those of the source. The calls are words filed in the database; no cut-off is given here.

Key:
DLD-1 [1] = experiment: Inhibition of 20S proteasome activity in human DLD1 cells transfected with 4Ub-Luc gene assessed as bioluminescence induction factor at 10 uM after 8 hrs by luciferase reporter gene assay relative to epoxomicin; assay type: cell-based
Method in brief: (§1)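 Stably transfected DLD-1 cells expressing 4Ub-Luc reporter, cultured in MEM with 5% heat-inactivated serum. Seeded at 10⁴ cells/well and treated with compound or solvent for 8 h. Luciferase activity in lysates read by luminometer. Induction factor = signal of treated over untreated cells, normalised to epoxomicin at 10^-7 M run in parallel (set to 100). IF ≥10 counted active.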

[2] = Inhibition of chymotrypsin-like activity of 20S proteasome in human DLD1 cells transfected with 4Ub-Luc gene using Succinyl-Leu-Leu-Val-Tyr-AMC as substrate after 6 hrs by spectrofluorometric analysis; assay type: cell-based; conditions: dld-1
Method in brief: (§2)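 DLD-1 4Ub-Luc cells seeded at 10⁴ cells/well, exposed to compound or solvent for 6 h, then 30 min in reaction buffer (30 mM Tris–HCl pH 7.5, 1 mM ATP). Chymotrypsin-like and PGPH activities read with specific fluorogenic substrates.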

DLD-1 [3] = experiment: Inhibition of 20S proteasome in human DLD1 cells transfected with 4Ub-Luc gene assessed as bioluminescence induction factor at 1 uM after 8 hrs by luciferase reporter gene assay relative to epoxomicin; assay type: cell-based; method in brief: as §1
DLD-1 [4] = experiment: Inhibition of 20S proteasome in human DLD1 cells transfected with 4Ub-Luc gene assessed as bioluminescence induction factor at 5 uM after 8 hrs by luciferase reporter gene assay relative to epoxomicin; assay type: cell-based; method in brief: as §1
[5] = Cytotoxicity against human WM266.4 cells after 72 hrs by ATPlite assay; assay type: functional, cell-based; conditions: WM 266-4, 72 h
Method in brief: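 WM-266-4 metastatic melanoma cells grown in DMEM with 10% fetal calf serum, 2 mM L-glutamine, fungizone and penicillin–streptomycin at 37 °C, 5% CO2. Seeded at 3 × 10⁴ cells/ml, left 24 h, then exposed to increasing compound concentrations for 72 h. Viability read as ATP level (ATPlite). IC50 from nonlinear sigmoidal fit with variable Hill slope; mean of two independent experiments.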

[6] = Inhibition of peptide-glutamyl-peptide-hydrolyzing activity of 20S proteasome in human DLD1 cells transfected with 4Ub-Luc gene using Z-Leu-Leu-Glu-AMC as substrate after 6 hrs by spectrofluorometric analysis; assay type: cell-based; conditions: dld-1; method in brief: as §2
DLD-1 [7] = experiment: Inhibition of 20S proteasome in human DLD1 cells transfected with 4Ub-Luc gene assessed as bioluminescence induction factor at 0.5 uM after 8 hrs by luciferase reporter gene assay relative to epoxomicin; assay type: cell-based; method in brief: as §1
DLD-1 [8] = experiment: Inhibition of 20S proteasome in human DLD1 cells transfected with 4Ub-Luc gene assessed as bioluminescence induction factor at 0.1 uM after 8 hrs by luciferase reporter gene assay relative to epoxomicin; assay type: cell-based; method in brief: as §1
DLD-1 [9] = experiment: Inhibition of chymotrypsin-like activity of 20S proteasome in human DLD1 cells transfected with 4Ub-Luc gene using Succinyl-Leu-Leu-Val-Tyr-AMC as substrate at 20 uM after 6 hrs by spectrofluorometric analysis; assay type: cell-based
Method in brief: (§3)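 Stably transfected DLD-1 4Ub-Luc cells seeded at 10⁴ cells/well, exposed to compound or solvent for 6 h, then incubated a further 30 min in reaction buffer (30 mM Tris–HCl pH 7.5, 1 mM ATP) with an activity-specific fluorogenic substrate; cellular proteasome activity read by fluorescence. Cells grown in MEM with 5% heat-inactivated serum.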

DLD-1 [10] = experiment: Inhibition of peptide-glutamyl-peptide-hydrolyzing activity of 20S proteasome in human DLD1 cells transfected with 4Ub-Luc gene using Z-Leu-Leu-Glu-AMC as substrate at 40 uM after 6 hrs by spectrofluorometric analysis; assay type: cell-based; method in brief: as §3

| Structure (SMILES) | IC50 [2] [µM] | IC50 [6] [µM] | fold change (FC) (DLD-1 [1]) | fold change (FC) (DLD-1 [3]) | fold change (FC) (DLD-1 [4]) | IC50 [5] [µM] | fold change (FC) (DLD-1 [7]) | fold change (FC) (DLD-1 [8]) | inhibition (DLD-1 [9]) | inhibition (DLD-1 [10]) |
| --- | --- | --- | --- | --- | --- | --- | --- | --- | --- | --- |
| CC(C)C[C@H](NC(=O)[C@H](Cc1ccccc1)NC(=O)c1cnccn1)B(O)O [BORTEZOMIB] | 0.0002 | 0.0009 | – | 117 | – | 0.035 | – | 133 | – | – |
| CC(=O)N[C@@H](CSC(=O)[C@]1([C@@H](O)C(C)C)NC(=O)[C@H](C)[C@@H]1O)C(=O)O [LACTACYSTIN] | 0.07 | 0.3 | 93 | 72 | 106 | – | – | 6.2 | – | – |
| C[C@]12C(=O)C=CCC1=CC[C@@H]1[C@@H]2CC[C@]2(O)C(=O)O[C@@]3(C)[C@H]4C[C@]5(C)[C@@H](CO[C@@]16O[C@@]32[C@H]5C6=O)C(=O)O4 | – | – | – | – | 19 | – | – | – | Active | Active |
| CC[C@H](C)[C@H](NC(=O)[C@H]([C@@H](C)CC)N(C)C(C)=O)C(=O)N[C@H](C(=O)N[C@@H](CC(C)C)C(=O)[C@@]1(C)CO1)[C@@H](C)O [EPOXOMYCIN] | 0.006 | 0.06 | – | 112 | – | 0.0048 | – | 100 | – | – |
| C=C(C(=O)[C@H](O)[C@@H](C)[C@H]1[C@@H](OC(C)=O)C[C@@]2(C)[C@@H]3CC[C@H]4[C@H](C)C(=O)C=C[C@@]45C[C@@]35CC[C@]12C)[C@@H](C)CO | 42 | 51 | 2.9 | 45 | 28 | 1.6 | 1.4 | – | – | – |

Second part, led by results:

| IC50 [2] [µM] | IC50 [6] [µM] | Structure (SMILES) | fold change (FC) (DLD-1 [1]) | fold change (FC) (DLD-1 [3]) | fold change (FC) (DLD-1 [4]) | IC50 [5] [µM] | fold change (FC) (DLD-1 [7]) | fold change (FC) (DLD-1 [8]) | inhibition (DLD-1 [9]) | inhibition (DLD-1 [10]) |
| --- | --- | --- | --- | --- | --- | --- | --- | --- | --- | --- |
| > 1000 | > 1000 | C=C(C(=O)[C@H](OC(C)=O)[C@@H](C)[C@H]1[C@@H](OC(C)=O)C[C@@]2(C)[C@@H]3CC[C@H]4[C@H](C)C(=O)C=C[C@@]45C[C@@]35CC[C@]12C)[C@@H](C)COC(=O)Nc1ccc(N(C)C)cc1 | 60 | 51 | 63 | 0.96 | 19 | – | – | – |
| 50 | 100 | C=C(C(=O)[C@H](OC(=O)CCl)[C@@H](C)[C@H]1[C@@H](OC(C)=O)C[C@@]2(C)[C@@H]3CC[C@H]4[C@H](C)C(=O)C=C[C@@]45C[C@@]35CC[C@]12C)[C@@H](C)COC(C)=O | 5 | 64 | 21 | 0.66 | 23 | – | – | – |
| 31 | 45 | C=C(C(=O)[C@H](O)[C@@H](C)[C@H]1[C@@H](OC(C)=O)C[C@@]2(C)[C@@H]3CC[C@H]4[C@H](C)C(=O)C=C[C@@]45C[C@@]35CC[C@]12C)[C@@H](C)COC(C)=O | 6 | 26 | 29 | 0.99 | 1.7 | – | – | – |
| > 1000 | > 1000 | C=C(C(=O)[C@H](O)[C@@H](C)[C@H]1[C@@H](OC(C)=O)C[C@@]2(C)[C@@H]3CC[C@H]4[C@H](C)C(=O)C=C[C@@]45C[C@@]35CC[C@]12C)[C@@H](C)COC(=O)Nc1ccc(N(C)C)cc1 | 34 | 51 | 47 | 0.82 | 11 | – | – | – |
| 13 | 16 | C=C(C(=O)[C@H](OC(C)=O)[C@@H](C)[C@H]1[C@@H](OC(C)=O)C[C@@]2(C)[C@@H]3CC[C@H]4[C@H](C)C(=O)C=C[C@@]45C[C@@]35CC[C@]12C)[C@@H](C)COC(=O)N1CCN(C)CC1 | 1 | 68 | 4.2 | 0.5 | 8 | – | – | – |
